According to paper PMC3945061 (Pain, 2013):

How the values were obtained:
[1] = tested on: pain / nociception; settings: cited from earlier work
[2] = tested on: rats (lower limbs); experiment: Motor paralysis after intrathecal injection; type: in vivo, rat; settings: intrathecal lidocaine 400 μg/20 μl
[3] = tested on: SNL rats (mechanical hypersensitivity); experiment: Paw withdrawal threshold; type: in vivo, rat; settings: intrathecal FMRFamide 2 mM, 10 μl, n=7, 30 and 60 minutes
In short: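 Male Sprague-Dawley rats (200–350 g) had the left L5 spinal nerve ligated with 6-0 silk and cut distally. They were tested 4–5 weeks later via an intrathecal PE-10 catheter inserted through the atlanto-occipital membrane, with compound diluted in saline. Ipsilateral plantar PWT was measured by the up-down method (von Frey 0.38–13.1 g, 4–6 s) using the Dixon formula. Tests ran in the morning, blinded.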

[4] = tested on: DRG neurons from Mrg KO mice; experiment: Calcium imaging, DRG neurons from Mrg KO mice; type: cell-based, mouse; settings: capsaicin 0.5 μM, positive control, after JHU58
In short: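 Mrg KO mice: 845 kb chromosome 7 deletion covering 12 Mrg genes incl. MrgC11, backcrossed to C57BL/6 at least five generations. DRGs from 3–4-week-old mice were enzyme-dissociated at 37°C, plated on poly-D-lysine/laminin coverslips, and used within 24 h. Fura-2 AM loading for 30 min in the dark at room temperature; 340/380 nm ratio imaging; bath drug application; experimenter blinded to genotype.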

In the case of γ^2-MSH, the “Effect on nociception (acute and inflammatory pain models)” value ([1]; systemic and intrathecal injections) is listed as “produce pronociceptive effects in acute pain models and contribute to heat hyperalgesia in an inflammatory pain model”.

In the case of `CCN(CC)CC(=O)Nc1c(C)cccc1C` [lidocaine], the “Motor paralysis of the lower limbs” value [2] is reported as “temporary motor paralysis of the lower limbs”.

In the case of FMRFamide, the “Mechanical hypersensitivity, ipsilateral PWT” value [3] is reported as “inhibited mechanical hypersensitivity in the ipsilateral hindpaw of SNL rats”.

In the case of `COc1cc(CNC(=O)CCCC/C=C/C(C)C)ccc1O` [capsaicin], the “DRG neurons from Mrg KO mice with an increase in [Ca2+]i” value [4] is listed as 32% and the “Effect on pain, peripheral versus central application” value ([1]; capsaicin) is listed as “induces burning pain in the periphery, but it inhibits pain when applied centrally”.
